This is one part of a sample in which hits are shown more often than they occur.
IDH1 R132H inh = inhibitors of IDH1 R132H reductase, primary screen, biochemical, plate reader, single point; diaphorase/resazurin fluorescence, 60 min; AID 624101, 2012; 70,000 tested, 0.18% active; inhibition, % at 10 µM; in the data active means inhibition above about 34%; inconclusive means no clear call, values can overlap the other calls; inactive means below about 11%;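 further: 0% = DMSO and 100% = no enzyme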
T cruzi growth-1 = T. cruzi intracellular proliferation inhibitors, primary screen, cell-based, beta-gal Tulahuen parasites, NIH3T3 host, luminescence; T. cruzi beta-gal in NIH3T3, GalScreen luminescence, 90 h; inhibition, % at 8.34 µM; 77,000 tested, 5.9% active;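 active means mean inhibition above about 93%, with at least 55% of replicates each passing it, limit read from the data, passing the limit was not always enough; inconclusive means only one of those two conditions holds; inactive means neither condition holds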
GASC1 inh = inhibitors of GASC-1 (KDM4C) histone demethylase, primary screen, biochemical, single concentration HTS | Lysine-specific demethylase 4C (Homo sapiens), Q9H3R0 | GST-KDM4C 2-372, H3K9me3 peptide, LANCE TR-FRET | inhibition, % at 12.5 µM | 96,000 tested, 0.15% active | AID 720574, 2013;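 active means mean replicate inhibition above about 25%, with at least 55% of replicates also reaching it, limit read from the data, passing the limit was not always enough; inconclusive means only one of those two conditions met; inactive means neither condition met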
Target sequence (Q9H3R0 2-372 limits assumed): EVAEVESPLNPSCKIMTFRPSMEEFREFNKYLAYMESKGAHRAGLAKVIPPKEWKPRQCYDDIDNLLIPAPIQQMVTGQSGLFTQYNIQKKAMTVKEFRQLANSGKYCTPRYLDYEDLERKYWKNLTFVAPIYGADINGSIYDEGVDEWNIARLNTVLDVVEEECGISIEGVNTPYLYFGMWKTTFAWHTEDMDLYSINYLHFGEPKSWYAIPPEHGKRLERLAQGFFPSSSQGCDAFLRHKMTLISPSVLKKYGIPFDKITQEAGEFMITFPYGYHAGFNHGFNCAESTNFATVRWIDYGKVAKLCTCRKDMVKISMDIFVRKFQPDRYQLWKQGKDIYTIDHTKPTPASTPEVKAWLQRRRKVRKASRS
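reagent = H3K9me3 peptide substrate, Fe(II), 2-oxoglutarate | system = GST-tagged GASC-1 (JMJD2C) catalytic fragment, aa 2-372 | amount = enzyme final amount 10 nM | read-out = Fall in 671/618 emission ratio as inhibition | medium = HEPES buffer, pH 7.5, plus ascorbate | schedule = 30 min reaction, 60 min detection, RT | measured by = LANCE TR-FRET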
T cruzi growth-2 = T. cruzi intracellular proliferation inhibitors, confirmation, cell-based, NIH3T3 host, beta-gal parasite, luminescence, cherry-pick. shares compounds with T cruzi growth-1. T. cruzi beta-gal in NIH3T3, GalScreen luminescence, 90 h. inhibition, % at 8.35 µM. 5,600 tested, 72% active;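 active means mean replicate inhibition above about 95% and at least 55% of replicates individually reaching it, limit read from the data; inconclusive means only one of the two criteria is met; inactive means neither criterion is met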
T cruzi growth-3 = inhibitors of intracellular T. cruzi replication, confirmation, NIH3T3 host cells, beta-gal parasites, cherry-pick, set 2 | shares compounds with T cruzi growth-1 | T. cruzi beta-gal in NIH3T3, GalScreen luminescence, 90 h | inhibition, % at 2.09 µM | 5,600 tested, 21% active | AID 651740, 2012;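 active means mean inhibition above about 95%, with at least 55% of replicates also reaching it, limit read from the data; inconclusive means meets just one of the two conditions; inactive means meets neither condition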;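 further: plate controls were neutral control median for no effect and positive control median for full effect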
3T3 cytotox = cytotoxicity in mouse NIH/3T3 fibroblasts, confirmation, cytotoxicity control for T. cruzi proliferation inhibitor project, cell-based, cherry-pick, single point. shares compounds with T cruzi growth-1. cytotoxicity (signal decrease), % at 8.35 µM. NIH/3T3 viability, CellTiter-Glo ATP luminescence, 90 h. 5,600 tested, 14% active;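 active means mean signal decrease across replicates above about 35% based on untreated-well scatter, with enough replicates individually passing, limit read from the data; inconclusive means no rule stated though some were filed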;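 further: 0% = median of neutral control wells and 100% = median of positive control wells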
3T3 cytotox 2 = NIH/3T3 fibroblast cytotoxicity, confirmation, cytotoxicity control, cell-based, cherry-pick, single point, set 2; shares compounds with T cruzi growth-1; NIH/3T3 viability, CellTiter-Glo ATP luminescence, 90 h; inhibition, % at 24.9 µM; 5,600 tested, 56% active;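 active means mean loss of cell viability signal at or above a set limit, and enough replicates individually reaching it; inconclusive means meets only the mean limit or only the replicate share; inactive means meets neither condition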;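 further: 0% = median of neutral control wells and 100% = median of positive control wells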
The depositor's hits bear a star; ? = inconclusive; · = no result shown.

SMILES | IDH1 R132H inh | T cruzi growth-1 | GASC1 inh | T cruzi growth-2 | T cruzi growth-3 | 3T3 cytotox | 3T3 cytotox 2
COc1cccc(NC(=O)N(C)C[C@H]2Oc3cc(C#Cc4ccc(F)cc4)ccc3S(=O)(=O)N([C@@H](C)CO)C[C@H]2C)c1 | · | 116.4* | 0.4 | 89.2 | 101.5* | 3.6 | 25.9
C[C@@H]1CCCCO[C@@H](CN(C)S(=O)(=O)c2ccc(F)cc2)[C@@H](C)CN([C@@H](C)CO)C(=O)c2cc(NS(=O)(=O)c3ccc(Cl)cc3)ccc2O1 | 4.8 | 102.8* | -0.3 | 102.6* | 74.3 | 3.1 | 53.5*
O=C(NCc1ccccn1)C(=O)Nc1ccc(Cl)c(Cl)c1 | -0.1 | · | · | · | · | · | ·
CC(=O)N(C)C[C@@H]1Oc2cc(-c3cccnc3)ccc2S(=O)(=O)N([C@H](C)CO)C[C@@H]1C | -0.3 | -120.4 | 0.9 | · | · | · | ·
O=C(CN1CCOCC1)N[C@@H]1CC[C@@H](CCNC(=O)C2CCC2)O[C@@H]1CO | -0.3 | -9.7 | 0.9 | · | · | · | ·
C/C=C/c1ccc([C@H]2[C@@H](CO)N(C(=O)CC)C23CN(S(=O)(=O)CC)C3)cc1 | · | · | -1.6 | · | · | · | ·
C[C@H](CO)N1C[C@H](C)[C@@H](CN(C)C(=O)CN(C)C)Oc2cc(C#CCC3CCCC3)ccc2S1(=O)=O | 1.9 | 121.7 | 1.7 | · | · | · | ·
O=C(CSc1nc2ccccc2s1)Nc1ccc(I)cc1 | 1.0 | · | · | · | · | · | ·
CN1C(=O)c2cc(NC(=O)C3CC3)ccc2OC[C@@H]2O[C@H](CC(=O)NCCN3CCCC3)CC[C@@H]21 | · | ? | 0.0 | 72.1 | 87.9 | 6.6 | -6.2
Cn1cnc(S(=O)(=O)N2CC[C@@H]3[C@@H](CO)Nc4ccc(-c5cccc(F)c5)cc4[C@@H]32)c1 | · | 102.7* | -1.0 | 103.1* | 79.0 | 9.8 | 11.5
COC(=O)C[C@H]1CC[C@@H]2[C@H](COc3ccc(NC(=O)c4ccccc4F)cc3C(=O)N2C)O1 | · | -39.4 | -0.1 | · | · | · | ·
O=C(C1CCCC1)N1CCCCN2[C@H](C1)[C@H](c1ccc(C#CC3CC3)cc1)[C@@H]2CO | · | 113.7* | · | 98.6* | 52.9 | 8.3 | 21.4
C[C@@H]1CN([C@H](C)CO)C(=O)c2cc(/C=C/c3ccccc3)cnc2O[C@H]1CN(C)Cc1ccncc1 | 2.8 | 112.9* | 0.9 | 105.3* | 66.0 | 14.4 | 30.4*
Cc1ccc(F)cc1N1C(=O)COCC1=O | -1.2 | · | · | · | · | · | ·
CCCNC(=O)N(C)C[C@@H]1Oc2cc(-c3ccncc3)ccc2S(=O)(=O)N([C@H](C)CO)C[C@H]1C | -1.4 | 107.2* | 0.1 | 87.5 | 75.9 | 1.4 | 13.4
CCC(=O)N(C)C[C@H]1Oc2cc(-c3cccc(F)c3)ccc2S(=O)(=O)N([C@H](C)CO)C[C@@H]1C | -7.9 | 87.0 | -1.0 | · | · | · | ·
CC(C)(C)OC(=O)NC/C=N/NC(=O)CCCCC(=O)NO | 0.3 | · | · | · | · | · | ·
C[C@H](O)C#Cc1ccc2c(c1)O[C@@H](CN(C)Cc1ccccn1)[C@H](C)CN([C@@H](C)CO)S2(=O)=O | · | 5.2 | 3.2 | · | · | · | ·
C[C@@H]1CN([C@@H](C)CO)S(=O)(=O)c2ccc(-c3ccccc3F)cc2O[C@@H]1CN(C)Cc1cccnc1 | 0.6 | 100.6* | -0.8 | 104.9* | 82.1 | 68.9* | 71.3*
Cc1noc(C)c1NC(=O)Nc1ccc2c(c1)C(=O)N([C@@H](C)CO)C[C@@H](C)[C@@H](CN(C)Cc1ccc(C(=O)O)cc1)O2 | 0.1 | 32.8 | 0.5 | · | · | · | ·
COc1ccc(C#Cc2ccc([C@@H]3[C@H]4CN(C(=O)Nc5cccc(F)c5)CCCCN4[C@H]3CO)cc2)cc1 | · | 67.6 | -1.5 | · | · | · | ·
C[C@H](CO)N1C[C@H](C)[C@@H](CN(C)Cc2ccc3c(c2)OCO3)OCCCC[C@H](C)Oc2ccc(N(C)C)cc2C1=O | · | · | -2.4 | · | · | · | ·
CO[C@H]1CN(C)C(=O)c2cc(NC(=O)Nc3cccc(F)c3)ccc2OC[C@H](C)N(C(C)=O)C[C@@H]1C | 0.2 | -10.3 | 1.1 | · | · | · | ·
COc1ccc(S(=O)(=O)Nc2ccc3c(c2)C(=O)N([C@@H](C)CO)C[C@H](C)[C@H](CN(C)S(=O)(=O)c2ccc(OC)cc2)OCCCC[C@H](C)O3)cc1 | · | 100.9* | 0.2 | 110.7* | 16.6 | -0.4 | -10.0
COc1cc([N+](=O)[O-])ccc1NC(=O)COc1ccc2ccccc2c1 | 0.0 | · | · | · | · | · | ·
COc1ccc(CN2C[C@H](C)[C@@H](OC)CN(C)C(=O)c3ccc(NC(=O)c4nc5ccccc5s4)cc3OC[C@H]2C)cc1 | -0.2 | ? | -1.7 | 109.7* | 113.9* | 1.8 | 6.0
COc1ccc2c3c([nH]c2c1)[C@H](CO)N(C)CC31CN(C(=O)c2cccnc2)C1 | · | · | 0.9 | · | · | · | ·
C=C(C(=O)O)[C@H]1C=C2[C@@H](C)[C@@H](O)[C@H](O)C[C@]2(C)CC1 | 0.3 | · | · | · | · | · | ·

Screening data from PubChem.
